A number with no mark means an inactive call.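 The calls were made as follows, unless noted: active = growth inhibition above 25% in both replicates, a cutoff set 3 SD above the mean; inconclusive = above 25% in only one replicate; inactive = the rest.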

The first assay is described as follows: OD615 S. cerevisiae growth inhibition, permissive medium, pilot counter-assay, permissive growth control for S. cerevisiae lifespan shortening project (AID 705). As to conditions: OD615, 24 h, at 10 µM, stronger effect = higher value. In a few lines:
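Material: engineered DeaD yeast; compound dosing: one dose 10 µM, DMSO 0.25% final; measure: yeast growth inhibition indicated by reduced 24 h OD615; detection: OD615 turbidity read; incubation: cells pre-grown 4 h, then 24 h compound exposure, 30 °C humidified; medium: permissive synthetic complete medium with raffinose and galactose carbon sources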
Consider `c1ccc(N2CCN(c3ncnc4c3oc3ccccc34)CC2)cc1`, for which the growth inhibition is -16.2%.

Turning to `CCOc1cccc(-c2nc(C(N)=O)c3[nH]c(=O)n(-c4cccc(Cl)c4)c3n2)c1O`, the growth inhibition was -2.52%.

Regarding `COc1ccc(CC(=O)Nc2c3c(nn2C(C)(C)C)CS(=O)C3)cc1` (stereo not drawn), the growth inhibition is -13.6%.

Take `CC1=C(C(=O)OCc2ccccc2)C(c2ccco2)C2=C(CC(C)(C)CC2=O)N1` (stereo not drawn): the growth inhibition was -13.1%.

With `COc1ccc(C(=O)O)cc1Nc1cc(C)nc2ncnn12`, the growth inhibition was 1.95%.

On to `CCOCCCNC(=O)c1cn(CC(C)C)c(=O)c2cc(OC)c(OC)cc12`, for which the growth inhibition is -22.4%.

Regarding `COc1ccccc1C(=O)N1CCN(c2cccc(Cl)c2)CC1`, the growth inhibition is -9.06%.

For `O=C(NCCn1cc(SCC(=O)N2CCOCC2)c2ccccc21)c1ccccc1`, the growth inhibition is 1.06%.

`Cc1cc2cc(CNC(=O)c3ccc(Br)o3)ccc2[nH]1`: the growth inhibition is -6.49%.

Take `COc1cccc(NC(=O)CN2C(=O)COc3ccc(Cl)cc32)c1`: the growth inhibition was -12.2%.

As to `c1csc(Cc2nc(-c3ccc(-n4cccc4)cc3)no2)c1`, the growth inhibition is -6.69%.

With `O=C1C2C3c4ccccc4C(c4ccccc43)C2C(=O)N1Cc1ccco1` (stereo not drawn), the growth inhibition was -2.21%.

Consider `COc1cccc(C2CC(=O)N3CN(c4cccc(Cl)c4C)CSC3=C2C#N)c1OC` (stereo not drawn), for which the growth inhibition was 5.33%.

For `O=C(OCC(=O)c1cccs1)c1ccc(NC(=O)c2ccco2)cc1`, the growth inhibition is -6.02%.

As to `O=C(Nc1ccc(N2CCN(C(=O)c3ccccc3)CC2)c(Cl)c1)c1ccco1`, the growth inhibition was 4.29%.

With `Cc1ccc(S(=O)(=O)NCc2ccco2)cc1C`, the growth inhibition was -1.9%.

In the case of `CCOC(=O)Cn1c(CN2CCc3ccccc3C2)nc2c1c(=O)n(C)c(=O)n2C`, the growth inhibition is -7.72%.

As for `CCc1ccc(C2CC(=O)NC(SCC(=O)OC(C)C)=C2C#N)cc1` (stereo not drawn), the growth inhibition was -13.8%.

`CCNCCNC(=O)c1c(O)c2cccc3c2n(c1=O)CCC3`: the growth inhibition was -22.8%.

`CCN(C(=O)c1sc(N)c(C#N)c1C)C1CCCCC1`: the growth inhibition is -1.28%.

`COC(=O)C1C(O)=C(C=NCC(C)N=CC2=C(O)C(C(=O)OC)C(C)(C)CC2=O)C(=O)CC1(C)C` (stereo not drawn): the growth inhibition is -4.88%.

Turning to `CCCCNC(=O)CS(=O)Cc1nc(-c2cccc(Cl)c2)oc1C` (stereo not drawn), the growth inhibition was -2.86%.

For the molecule `CCn1c(SCC(=O)Nc2nnc(C)s2)nc2c(c1=O)SC(C)C2` (stereo not drawn), the growth inhibition is -0.875%.

As for `CC(=O)N1CCC2(CC1)C(C#N)=C(N)Oc1n[nH]c(C)c12`, the growth inhibition is -6.98%.

In the case of `O=C1c2ccccc2C(O)N1CCN1CCOCC1` (stereo not drawn), the growth inhibition was -0.105%.

With `Cc1sc2nc(SCC(=O)N3CCOCC3)[nH]c(=O)c2c1C`, the growth inhibition was -1.58%.

In the case of `Cn1nnnc1SCc1nc2ccccc2[nH]1`, the growth inhibition is -7.39%.

Turning to `CCOC(=O)c1cc2c(=O)n3ccccc3nc2n(CCCOC)c1=NC(=O)c1cccnc1`, the growth inhibition is -0.71%.

Regarding `COc1c(C)cccc1C(=O)Nc1cc(-c2nn3c(C)nnc3s2)ccc1C`, the growth inhibition is 13.5%.

In the case of `O=C1CC(C(=O)N2CCN(c3ccc(F)cc3)CC2)CN1CCc1ccccc1` (stereo not drawn), the growth inhibition is -1.65%.

Take `CCOc1ccc(S(=O)(=O)N2CCN(S(=O)(=O)c3ccc(OCC)cc3)C(C)C2)cc1` (stereo not drawn): the growth inhibition was -7.32%.

Take `O=C(O)CC1C(=O)NCCN1CCCc1ccccc1` (stereo not drawn): the growth inhibition is -11.4%.

For the molecule `O=C(NCC1CCCO1)C1CC(=O)N(c2ccc(F)c(Cl)c2)C1` (stereo not drawn), the growth inhibition is -7.27%.

On to `Cc1ccc(S(=O)(=O)N(C)Cc2nc(-c3ccc(Br)cc3)no2)cc1`, for which the growth inhibition was -3.27%.

With `CCCCN=C(C)C1=C(O)CSC1=O`, the growth inhibition was -1.78%.

For the molecule `C=C(C)Cn1c(C2CC(=O)N(Cc3ccccc3)C2)nc2ccccc21` (stereo not drawn), the growth inhibition was -0.245%.

For `O=C(c1ccccc1)N1CCN(c2ccc(NCc3ccc4c(c3)OCO4)cc2)CC1`, the growth inhibition was -15.1%.

Turning to `Cc1csc2nc(CNS(=O)(=O)N(C)C)cn12`, the growth inhibition was 4.64%.

`CCOC(=O)C1CCCCN1Cc1cc(Cl)ccc1O` (stereo not drawn): the growth inhibition was -3.16%.

A further assay in a line: Restrictive medium S. cerevisiae growth inhibition, OD615, pilot screen of yeast lifespan reduction project, restrictive growth control (AID 706;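 active = growth inhibition above a set limit, 3 SD over mean compound inhibition, in both replicates, cut at about 43% in these data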;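 also: modified DeaD lifespan yeast strain shifted to restrictive glucose medium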). Particulars: OD615, 48 h, at 10 µM, stronger effect = higher value. The method in brief: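 material = engineered S. cerevisiae DeaD strain | medium = glucose-based CSMM-D restrictive medium | times = 4 h pre-incubation, 48 h exposure at 30 °C | technique = OD615 absorbance reading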
Turning to `c1ccc(N2CCN(c3ncnc4c3oc3ccccc34)CC2)cc1`, the growth inhibition was 9.12%.

Consider `CCOc1cccc(-c2nc(C(N)=O)c3[nH]c(=O)n(-c4cccc(Cl)c4)c3n2)c1O`, for which the growth inhibition was -7.1%.

Turning to `COc1ccc(CC(=O)Nc2c3c(nn2C(C)(C)C)CS(=O)C3)cc1` (stereo not drawn), the growth inhibition is -4.57%.

Turning to `CC1=C(C(=O)OCc2ccccc2)C(c2ccco2)C2=C(CC(C)(C)CC2=O)N1` (stereo not drawn), the growth inhibition is -7.33%.

Consider `COc1ccc(C(=O)O)cc1Nc1cc(C)nc2ncnn12`, for which the growth inhibition is -2.37%.

In the case of `CCOCCCNC(=O)c1cn(CC(C)C)c(=O)c2cc(OC)c(OC)cc12`, the growth inhibition was -25.7%.

With `COc1ccccc1C(=O)N1CCN(c2cccc(Cl)c2)CC1`, the growth inhibition is -12.8%.

On to `O=C(NCCn1cc(SCC(=O)N2CCOCC2)c2ccccc21)c1ccccc1`, for which the growth inhibition was -5.21%.

Take `Cc1cc2cc(CNC(=O)c3ccc(Br)o3)ccc2[nH]1`: the growth inhibition is -9.17%.

Turning to `COc1cccc(NC(=O)CN2C(=O)COc3ccc(Cl)cc32)c1`, the growth inhibition was -17.7%.

For the molecule `c1csc(Cc2nc(-c3ccc(-n4cccc4)cc3)no2)c1`, the growth inhibition was -14.7%.

Turning to `O=C1C2C3c4ccccc4C(c4ccccc43)C2C(=O)N1Cc1ccco1` (stereo not drawn), the growth inhibition is 5.63%.

For the molecule `COc1cccc(C2CC(=O)N3CN(c4cccc(Cl)c4C)CSC3=C2C#N)c1OC` (stereo not drawn), the growth inhibition was 19.4%.

As for `O=C(OCC(=O)c1cccs1)c1ccc(NC(=O)c2ccco2)cc1`, the growth inhibition is -19.9%.

Consider `O=C(Nc1ccc(N2CCN(C(=O)c3ccccc3)CC2)c(Cl)c1)c1ccco1`, for which the growth inhibition is 14.1%.

As for `Cc1ccc(S(=O)(=O)NCc2ccco2)cc1C`, the growth inhibition was -6.06%.

For the molecule `CCOC(=O)Cn1c(CN2CCc3ccccc3C2)nc2c1c(=O)n(C)c(=O)n2C`, the growth inhibition is 1.89%.

For `CCc1ccc(C2CC(=O)NC(SCC(=O)OC(C)C)=C2C#N)cc1` (stereo not drawn), the growth inhibition is -4.45%.

`CCNCCNC(=O)c1c(O)c2cccc3c2n(c1=O)CCC3`: the growth inhibition was -19%.

As for `CCN(C(=O)c1sc(N)c(C#N)c1C)C1CCCCC1`, the growth inhibition was -0.585%.

Consider `COC(=O)C1C(O)=C(C=NCC(C)N=CC2=C(O)C(C(=O)OC)C(C)(C)CC2=O)C(=O)CC1(C)C` (stereo not drawn), for which the growth inhibition is -3.87%.

As to `CCCCNC(=O)CS(=O)Cc1nc(-c2cccc(Cl)c2)oc1C` (stereo not drawn), the growth inhibition is 11.4%.

Turning to `CCn1c(SCC(=O)Nc2nnc(C)s2)nc2c(c1=O)SC(C)C2` (stereo not drawn), the growth inhibition was -16.4%.

For the molecule `CC(=O)N1CCC2(CC1)C(C#N)=C(N)Oc1n[nH]c(C)c12`, the growth inhibition was 14.8%.

In the case of `O=C1c2ccccc2C(O)N1CCN1CCOCC1` (stereo not drawn), the growth inhibition is -6.41%.

`Cc1sc2nc(SCC(=O)N3CCOCC3)[nH]c(=O)c2c1C`: the growth inhibition was -1.96%.

`Cn1nnnc1SCc1nc2ccccc2[nH]1`: the growth inhibition was -5.67%.

`CCOC(=O)c1cc2c(=O)n3ccccc3nc2n(CCCOC)c1=NC(=O)c1cccnc1`: the growth inhibition was -4.29%.

Consider `COc1c(C)cccc1C(=O)Nc1cc(-c2nn3c(C)nnc3s2)ccc1C`, for which the growth inhibition is 37%.

As for `O=C1CC(C(=O)N2CCN(c3ccc(F)cc3)CC2)CN1CCc1ccccc1` (stereo not drawn), the growth inhibition is 5.89%.

Regarding `CCOc1ccc(S(=O)(=O)N2CCN(S(=O)(=O)c3ccc(OCC)cc3)C(C)C2)cc1` (stereo not drawn), the growth inhibition was 1.25%.

Regarding `O=C(O)CC1C(=O)NCCN1CCCc1ccccc1` (stereo not drawn), the growth inhibition is -8.64%.

For `O=C(NCC1CCCO1)C1CC(=O)N(c2ccc(F)c(Cl)c2)C1` (stereo not drawn), the growth inhibition was -1.83%.

Consider `Cc1ccc(S(=O)(=O)N(C)Cc2nc(-c3ccc(Br)cc3)no2)cc1`, for which the growth inhibition is -0.88%.

As for `CCCCN=C(C)C1=C(O)CSC1=O`, the growth inhibition is 4.99%.

On to `C=C(C)Cn1c(C2CC(=O)N(Cc3ccccc3)C2)nc2ccccc21` (stereo not drawn), for which the growth inhibition is -1.79%.

Consider `O=C(c1ccccc1)N1CCN(c2ccc(NCc3ccc4c(c3)OCO4)cc2)CC1`, for which the growth inhibition was -14.4%.

As to `Cc1csc2nc(CNS(=O)(=O)N(C)C)cn12`, the growth inhibition was 19.6%.

As for `CCOC(=O)C1CCCCN1Cc1cc(Cl)ccc1O` (stereo not drawn), the growth inhibition is -13.2%.

The record behind these values is PubChem BioAssay.
